Measured values as given in ChEMBL document CHEMBL1914355, “Discovery of new orally active prostaglandin D2 receptor antagonists” (Bioorg Med Chem, 2011).
≈ marks a conversion by molar mass, not a printed value.

Key:
[1] = target: Prostacyclin receptor (Homo sapiens, UniProt P43119); assay: Displacement of [3H]Iloprost from human prostanoid IP receptor expressed in CHO cells after 30 mins by liquid scintillation counting; format: cell-based
Outline: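 Membranes from CHO cells stably expressing hIP were incubated with 5.0 nM [³H]iloprost and graded compound concentrations in 50 mM Tris-HCl (1 mM EDTA, 10 mM MgCl₂, pH 7.5) for 30 min at room temperature. Filters (GF/B) were washed with ice-cold Tris/NaCl pH 7.5, dried 60 min at 60 °C, and counted. Nonspecific binding used excess unlabeled iloprost. Ki = IC50/(1+[L]/Kd).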

[2] = target: T1, Prostaglandin D2 receptor (Homo sapiens, UniProt Q13258); assay: Antagonist activity at prostanoid DP receptor in human platelet rich plasma assessed as inhibition of PGD2-induced intracellular cAMP production after 10 mins by enzyme immunoassay; format: functional, cell-based; conditions: in the assay text read “after 15 mins” for “after 10 mins”
T1 sequence (Q13258 whole entry): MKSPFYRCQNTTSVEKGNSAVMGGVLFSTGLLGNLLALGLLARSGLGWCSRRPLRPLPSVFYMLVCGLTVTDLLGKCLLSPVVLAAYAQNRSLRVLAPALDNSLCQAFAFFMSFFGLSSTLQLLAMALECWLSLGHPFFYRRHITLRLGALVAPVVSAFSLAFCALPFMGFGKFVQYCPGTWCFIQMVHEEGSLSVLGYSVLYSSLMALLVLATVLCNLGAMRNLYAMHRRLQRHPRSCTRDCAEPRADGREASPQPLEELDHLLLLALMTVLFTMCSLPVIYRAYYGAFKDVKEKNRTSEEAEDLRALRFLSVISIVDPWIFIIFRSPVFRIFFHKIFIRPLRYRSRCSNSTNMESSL
Outline: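 Human PRP with EDTA (~10 mmol/L) was spun at 1500 G for 15 min. Platelets were resuspended in PPP at 5.0 × 10⁵/µL with IBMX (8 mmol/L final) and an EP3 antagonist, then held 5 min at 37 °C. Compound was added for 10 min at 37 °C, then PGD₂ (3 µmol/L final) for 15 min. TCA stop, tri-n-octylamine extraction, cAMP EIA. IC50 derived from inhibition ratio.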

[3] = Cmax in rat at 1 mg/kg, po administered as single dose; conditions: in vivo
[4] = Half life in rat at 1 mg/kg, po administered as single dose; format: ADME, organism-based; parameters: dose 1 mg/kg, route oral; conditions: in vivo
Outline: (§1)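 Fasted male rats (n = 3) received a single oral 1 mg/kg dose in 0.5% methylcellulose. Jugular blood was drawn into heparin before dosing and at 15, 30 min and 1, 2, 4, 6, 8, 24 h. Plasma was separated at 4 °C. Parameters came from the plasma concentration-time course.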

[5] = Half life in rat at 1 mg/kg, iv administered as single dose; format: ADME, organism-based; parameters: dose 1 mg/kg, route intravenous; conditions: in vivo
Outline: (§2)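 Fasted male rats (n = 3) received a single 1 mg/kg iv dose in 30% HP-β-CD with 5% DMSO and 1 eq NaHCO₃. Jugular blood was drawn into heparin before dosing and at 5, 15, 30 min and 1, 2, 4, 6, 8, 24 h. Plasma was obtained by centrifugation at 4 °C. Parameters came from the plasma concentration-time course.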

[6] = system: Cavia porcellus; assay: Inhibition of OVA-induced vascular permeability in Hartley guinea pig conjunctiva at 1 mg/kg, po administered 1 hr before antigen challenge measured after 30 mins; format: functional
Outline: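 Male Hartley guinea pigs were sensitized ip with OVA (1 mg) plus inactivated B. pertussis. Two weeks later they were challenged topically with OVA (1%, 20 µL/eye), followed at once by Evans blue (20 mg/kg iv). Compound was given orally 1 h before challenge (n = 7). After 30 min the conjunctiva was removed, dye was extracted in DMF at 37 °C, and A620 was read against a standard curve. Dunnett's test was used.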

[7] = Kinetic solubility of the compound; format: physicochemical; conditions: read-out: Kinetic_solubility
[8] = Volume of distribution at steady state in rat at 1 mg/kg, iv administered as single dose; format: ADME, organism-based; parameters: dose 1 mg/kg, route intravenous; conditions: in vivo, read-out: Vdss; outline: as §2
[9] = AUC (0 to infinity) in rat at 1 mg/kg, po administered as single dose; format: ADME, organism-based; parameters: time infinity, dose 1 mg/kg, route oral; conditions: plasma
Outline: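 Fasted male rats (n = 3) given a single oral dose of 1 mg/kg in 0.5% MC. Heparinized jugular vein blood sampled pre-dose and at 15, 30 min and 1, 2, 4, 6, 8, 24 h. Plasma separated by centrifugation at 4 °C and kept at -80 °C. AUC derived from the plasma concentration–time profile.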

[10] = target: T2, Prostaglandin D2 receptor (Mus musculus, UniProt P70263); assay: Displacement of [3H]-PGD2 from mouse DP receptor expressed in CHO cells after 20 mins by liquid scintillation counting; format: cell-based
T2 sequence (P70263 whole entry): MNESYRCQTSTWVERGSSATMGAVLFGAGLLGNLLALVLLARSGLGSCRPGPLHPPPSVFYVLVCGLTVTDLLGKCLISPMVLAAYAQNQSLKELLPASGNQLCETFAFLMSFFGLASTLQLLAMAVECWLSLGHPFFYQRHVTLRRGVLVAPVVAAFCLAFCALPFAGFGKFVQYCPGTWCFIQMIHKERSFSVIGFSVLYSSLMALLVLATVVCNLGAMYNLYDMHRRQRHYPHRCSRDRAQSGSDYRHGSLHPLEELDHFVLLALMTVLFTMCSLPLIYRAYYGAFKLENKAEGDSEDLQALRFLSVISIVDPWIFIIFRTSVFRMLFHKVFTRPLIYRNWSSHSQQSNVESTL
Outline: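 CHO-mDP membranes were incubated with 2.5 nM [³H]PGD₂ and graded compound concentrations in 25 mM HEPES-NaOH (1 mM EDTA, 5 mM MgCl₂, 10 mM MnCl₂, pH 7.4) for 20 min at room temperature. Bound ligand was collected on GF/B filters and washed with ice-cold Tris/NaCl/0.01% BSA, pH 7.4. Nonspecific binding was defined with excess unlabeled PGD₂. IC50 came from the regression curve; Ki = IC50/(1+[L]/Kd).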

[11] = Oral bioavailability in rat at 1 mg/kg administered as single dose; format: ADME, organism-based; conditions: in vivo
Outline: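 Fasted male rats (n = 3) were given 1 mg/kg orally in 0.5% methylcellulose and 1 mg/kg iv in 30% HP-β-CD/5% DMSO/NaHCO₃, each as a single dose. Plasma from serial jugular samples was analysed. Bioavailability was derived from oral versus iv exposure, corrected for dose (D_po, D_iv).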

[12] = AUC (0 to infinity) in rat at 1 mg/kg, iv administered as single dose; format: ADME, organism-based; parameters: time infinity, dose 1 mg/kg, route intravenous; conditions: plasma
Outline: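 Single IV dose of 1 mg/kg to fasted male rats (n = 3). Vehicle: 30% HP-b-CD containing 5% DMSO with NaHCO3 (1 eq). Jugular vein blood taken in heparinized syringe pre-dose and at 5, 15, 30 min and 1, 2, 4, 6, 8, 24 h. Plasma obtained by centrifugation at 4 °C and stored at -80 °C. AUC derived from the plasma concentration–time course.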

[13] = system: Cavia porcellus; assay: Inhibition of PGD2-induced vascular permeability in Hartley guinea pig conjunctiva at 0.1 mg/kg, po administered 1 hr before antigen challenge measured after 30 mins; format: functional
Outline: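 Guinea pigs (n = 8) were dosed orally 1 h before topical PGD₂ challenge (20 µL/eye). 5% Evans blue (1 mL/kg iv) was given immediately after challenge. After 30 min the conjunctiva was excised and dye extracted in DMF at 37 °C, with absorbance read at 620 nm. Dunnett's test versus control.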

[14] = target: T2, Prostaglandin D2 receptor; assay: Antagonist activity at mouse prostanoid DP receptor expressed in CHO cells assessed as inhibition of PGD2-induced intracellular cAMP production after 10 mins by enzyme immunoassay; format: functional, cell-based
Outline: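 CHO cells expressing mDP seeded at 1 × 10⁵ cells/well and grown 2 days. They were rinsed and preincubated ~10 min at 37 °C in MEM with 2 µM diclofenac, then ~10 min in assay medium (MEM, 0.1% BSA, 1 mM IBMX, 2 µM diclofenac). Compound plus 10 nM PGD₂ was added for 10 min at 37 °C. TCA stop, tri-n-octylamine/chloroform extraction, cAMP by EIA. IC50 taken from % of maximal cAMP rise without compound.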

[15] = Total clearance in rat at 1 mg/kg, iv administered as single dose; format: ADME, organism-based; parameters: dose 1 mg/kg, route intravenous; conditions: in vivo; outline: as §2
[16] = Cmax in rat at 1 mg/kg, po administered as single dose; format: ADME, organism-based; parameters: dose 1 mg/kg, route oral; conditions: in vivo; outline: as §1

Prostacyclin receptor, sequence (P43119 whole entry): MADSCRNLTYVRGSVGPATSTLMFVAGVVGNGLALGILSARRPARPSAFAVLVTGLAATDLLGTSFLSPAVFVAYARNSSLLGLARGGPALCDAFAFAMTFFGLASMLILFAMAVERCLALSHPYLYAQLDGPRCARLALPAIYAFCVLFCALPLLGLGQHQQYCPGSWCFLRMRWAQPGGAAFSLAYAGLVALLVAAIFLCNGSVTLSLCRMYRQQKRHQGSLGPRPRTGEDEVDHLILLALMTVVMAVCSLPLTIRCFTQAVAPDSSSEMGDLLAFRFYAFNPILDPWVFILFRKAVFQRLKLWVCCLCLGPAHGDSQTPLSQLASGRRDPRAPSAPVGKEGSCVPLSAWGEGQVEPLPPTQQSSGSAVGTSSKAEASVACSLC

Compound | Ki [1] | IC50 [14] | other results
CN1C[C@@H](COc2ccc(C(=O)Nc3cccc(CC(=O)O)c3)c(Cl)c2)Oc2ccccc21 | 2700 nM |  | 
CN1C[C@@H](COc2ccc(C(=O)Nc3cc(CC(=O)O)ccc3Cl)c(Cl)c2)Oc2ccccc21 |  |  | IC50 [2]: > 50 nM
Cc1cc(OC[C@@H]2CN(C)c3ccccc3O2)cc(C)c1C(=O)Nc1cc(C(C)(C)C(=O)O)ccc1Cl | > 10000 nM | 0.7 nM | Cmax [16]: 1670 ng/mL; half-life [4]: 5.6 h; half-life [5]: 6.5 h; solubility kinetic [7]: 490 µg/mL (≈ 937 µM); Vd [8]: 0.669 L/kg; AUC(0-inf) [9]: 8280 ng·h/mL; bioavailability [11]: 87%; IC50 [2]: 8.1 nM; AUC(0-inf) [12]: 9520 ng·h/mL; inhibition in vivo at 0.1 mg/kg [13]: 58%; clearance [15]: 1.8 mL/min/kg
Cc1cc(OC[C@@H]2CN(C)c3ccccc3O2)cc(C)c1C(=O)Nc1cccc(CC(=O)O)c1 | > 10000 nM | 3.5 nM | 
Cc1cc(C(=O)Nc2cc(C3(C(=O)O)CC3)ccc2Cl)c(C)cc1OC[C@@H]1CN(C)c2ccccc2O1 | 1700 nM | 26 nM | IC50 [2]: 19 nM
Cc1cc(OC[C@@H]2CN(C)c3ccccc3O2)ccc1C(=O)Nc1cc(CC(=O)O)ccc1F | > 10000 nM |  | 
Cc1cc(OC[C@@H]2CN(C)c3ccccc3O2)cc(C)c1C(=O)Nc1cc(C2(C(=O)O)CC2)ccc1Cl | > 10000 nM | 1 nM | solubility kinetic [7]: 321 µg/mL (≈ 616 µM)
Cc1ccc(CC(=O)O)cc1NC(=O)c1cc(C)c(OC[C@@H]2CN(C)c3ccccc3O2)cc1C | 2600 nM | 5.7 nM | 
Cc1cc(C(=O)Nc2cccc(CC(=O)O)c2)c(C)cc1OC[C@@H]1CN(C)c2ccccc2O1 | > 10000 nM | 28 nM | 
Cc1c(OC[C@@H]2CN(C)c3ccccc3O2)ccc(C(=O)Nc2cc(CC(=O)O)ccc2Cl)c1C | 3500 nM | 54 nM | Ki [10]: 28 nM
Cc1cc(C(=O)Nc2cc(C(C)(C)C(=O)O)ccc2Cl)c(C)cc1OC[C@@H]1CN(C)c2ccccc2O1 | 3300 nM | 43 nM | IC50 [2]: 32 nM
Cc1ccc(CC(=O)O)cc1NC(=O)c1ccc(OC[C@@H]2CN(C)c3ccccc3O2)cc1Cl | 1400 nM |  | 
Cc1c(OC[C@@H]2CN(C)c3ccccc3O2)ccc(C(=O)Nc2cccc(CC(=O)O)c2)c1C | > 10000 nM | 22 nM | 
Cc1ccc(CC(=O)O)cc1NC(=O)c1ccc(OC[C@@H]2CN(C)c3ccccc3O2)c(C)c1C | 5200 nM | 12 nM | 
CN1C[C@@H](COc2ccc(C(=O)n3ccc4c(CC(=O)O)cccc43)cc2)Oc2ccccc21 | 2500 nM |  | Ki [10]: 1700 nM
Cc1cc2c(CC(=O)O)cccc2n1C(=O)c1ccc(OC[C@@H]2CN(C)c3ccccc3O2)cc1 |  |  | solubility kinetic [7]: 8.2 µg/mL (≈ 17.4 µM); IC50 [2]: 57 nM; inhibition in vivo at 0.1 mg/kg [13]: 67%
CN1C[C@@H](COc2ccc(C(=O)Nc3cc(C(F)(F)C(=O)O)ccc3Cl)c(Cl)c2)Oc2ccccc21 | 520 nM | 14 nM | 
CN1C[C@@H](COc2ccc(C(=O)Nc3cc(C(C)(C)C(=O)O)ccc3Cl)c(Cl)c2)Oc2ccccc21 | 3300 nM | 7 nM | solubility kinetic [7]: 139 µg/mL (≈ 263 µM); IC50 [2]: 280 nM

Further lines, with some results ahead:

Ki [1] | IC50 [14] | Compound | other results
> 10000 nM | 7.6 nM | Cc1cc(OC[C@@H]2CN(C)c3ccccc3O2)cc(C)c1C(=O)Nc1cc(CC(=O)O)ccc1Cl | Cmax [3]: 930 ng/mL; half-life [4]: 5.8 h; half-life [5]: 6.2 h; inhibition in vivo at 1 mg/kg [6]: 46%; solubility kinetic [7]: 407 µg/mL (≈ 822 µM); Vd [8]: 0.622 L/kg; AUC(0-inf) [9]: 8120 ng·h/mL; Ki [10]: 6.4 nM; bioavailability [11]: 72%; IC50 [2]: 4.4 nM; AUC(0-inf) [12]: 11300 ng·h/mL; inhibition in vivo at 0.1 mg/kg [13]: 55%; clearance [15]: 1.6 mL/min/kg
> 10000 nM | 1.5 nM | Cc1cc(OC[C@@H]2COc3ccccc32)cc(C)c1C(=O)Nc1cc(CC(=O)O)ccc1Cl | 
> 10000 nM | 27 nM | Cc1cc(OCC2Oc3ccccc3O2)cc(C)c1C(=O)Nc1cc(CC(=O)O)ccc1Cl | 
1800 nM |  | Cc1cc(OC[C@@H]2CN(C)c3ccccc3O2)ccc1C(=O)Nc1cc(CC(=O)O)ccc1Cl | solubility kinetic [7]: 129 µg/mL (≈ 268 µM)
> 10000 nM | 4.8 nM | Cc1ccc(CC(=O)O)cc1NC(=O)c1c(C)cc(OC[C@@H]2CN(C)c3ccccc3O2)cc1C | 
> 10000 nM | 4.3 nM | Cc1cc(OC[C@@H]2COc3ccccc3O2)cc(C)c1C(=O)Nc1cc(CC(=O)O)ccc1Cl | 
> 10000 nM | 14 nM | Cc1cc(OC[C@@H]2Cc3ccccc3O2)cc(C)c1C(=O)Nc1cc(CC(=O)O)ccc1Cl | 
> 10000 nM | 24 nM | Cc1ccc2c(c1)[C@H](COc1cc(C)c(C(=O)Nc3cc(CC(=O)O)ccc3Cl)c(C)c1)CO2 | 
1800 nM | 5.1 nM | Cc1cc(C(=O)Nc2cc(CC(=O)O)ccc2Cl)c(C)cc1OC[C@@H]1CN(C)c2ccccc2O1 | solubility kinetic [7]: 17 µg/mL (≈ 34.3 µM)
